Experimental data: ChEMBL document CHEMBL3124843, “Synthesis, cytostatic, antimicrobial, and anti-HCV activity of 6-substituted 7-(het)aryl-7-deazapurine ribonucleosides” (J Med Chem, 2014)
pEC50, pIC50: −log10 of the molar value. Active and inactive are the calls of the source. No rule for the calls is given here.

How the values were obtained:
[1] = Cytotoxicity against human HuH7 cells infected with Hepatitis C virus subtype 1b; format: cell-based, Huh-7
Candida parapsilosis = test: Antifungal activity against Candida parapsilosis after 48 hrs; format: functional, organism-based
MRC5 = test: Cytostatic activity against human MRC5 cells after 72 hrs by MTT assay; format: ADME, cell-based; conditions: MRC5, 72 h
Procedure, shortened: (§1)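 IC50 is the concentration that cuts cell growth by 50%, read by quantitative metabolic MTT staining after a 3-day treatment. The resistant sublines were made by raising the concentration of the cytotoxic drug step by step. CEM-DNR-bulk (daunorubicin-selected) stably overexpresses mrp-1. K562-TAX (paclitaxel-selected) expresses only mdr-1. HCT116p53−/− carries null p53 alleles. BJ and MRC-5 are nonmalignant fibroblasts.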

Pichia kudriavzevii = test: Antifungal activity against Candida crusei after 48 hrs; format: functional, organism-based
K562 [2] = test: Cytostatic activity against paclitaxel-resistant human K562 cells after 72 hrs by MTT assay; format: functional, cell-based; conditions: K562, 72 h; procedure, shortened: as §1
Candida tropicalis = test: Antifungal activity against Candida tropicalis after 48 hrs; format: functional, organism-based
Staphylococcus aureus [3] = test: Antibacterial activity against methicillin-resistant Staphylococcus aureus MRSA 4591 after 24 hrs; format: functional, organism-based
Enterococcus faecalis = test: Antibacterial activity against Enterococcus faecalis CCM 4224 after 24 hrs; format: functional, organism-based
K562 [4] = test: Cytostatic activity against human K562 cells after 72 hrs by MTT assay; format: functional, cell-based; conditions: K562, 72 h; procedure, shortened: as §1
Candida albicans = test: Antifungal activity against Candida albicans after 48 hrs; format: functional, organism-based
Staphylococcus aureus [5] = test: Antibacterial activity against Staphylococcus aureus CCM 3953 after 24 hrs; format: functional, organism-based
HL-60 = test: Antiproliferative activity against human HL60 cells after 72 hrs by XTT assay; format: functional, cell-based; conditions: HL-60, 72 h
Procedure, shortened: (§2)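 Antiproliferative test on HL-60 promyelocytic leukemia and HeLa S3 cervical carcinoma cells growing in liquid suspension.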

Escherichia coli [6] = test: Antibacterial activity against Escherichia coli CCM 3954 after 24 hrs; format: functional, organism-based
HCT-116 [7] = test: Cytostatic activity against human HCT116 cells after 72 hrs by MTT assay; format: functional, cell-based; conditions: HCT-116, 72 h; procedure, shortened: as §1
[8] = Cytostatic activity against human CEM-DNR-bulk cells after 72 hrs by MTT assay; format: functional, cell-based; procedure, shortened: as §1
Pseudomonas aeruginosa [9] = test: Antibacterial activity against Pseudomonas aeruginosa CCM 3955 after 24 hrs; format: functional, organism-based
[10] = Cytotoxicity against human HuH7 cells infected with Hepatitis C virus subtype 2a; format: cell-based, Huh-7
[11] = Antiproliferative activity against human HeLaS3 cells after 72 hrs by XTT assay; format: functional, cell-based; conditions: HeLa S3, 72 h; procedure, shortened: as §2
HepG2 = test: Antiproliferative activity against human HepG2 cells after 72 hrs by XTT assay; format: functional, cell-based; conditions: HepG2, 72 h
BJ = test: Cytostatic activity against human BJ cells after 72 hrs by MTT assay; format: ADME, cell-based; procedure, shortened: as §1
Hepatitis C virus [12] = test: Antiviral activity against Hepatitis C virus subtype 2a infected in human HuH7 cells; format: functional, organism-based, Hepacivirus hominis; conditions: genotype 2a, Huh-7
Pseudomonas aeruginosa [13] = test: Antibacterial activity against multi-resistant Pseudomonas aeruginosa A/16575 after 24 hrs; format: functional, organism-based
CCRF-CEM = test: Cytostatic activity against human CCRF-CEM cells after 72 hrs by MTT assay; format: functional, cell-based; procedure, shortened: as §1
Escherichia coli [14] = test: Antibacterial activity against multi-resistant Escherichia coli C/16702 after 24 hrs; format: functional, organism-based
Hepatitis C virus [15] = test: Antiviral activity against Hepatitis C virus subtype 1b infected in human HuH7 cells; format: functional, organism-based, Hepacivirus hominis; conditions: genotype 1b, Huh-7
HCT-116 [16] = test: Cytostatic activity against p53-deficient human HCT116 cells after 72 hrs by MTT assay; format: functional, cell-based; conditions: HCT-116, 72 h; procedure, shortened: as §1
[17] = system: Staphylococcus haemolyticus; test: Antibacterial activity against methicillin-resistant Staphylococcus haemolyticus A/16568 after 24 hrs; format: functional, organism-based
A549 = test: Cytostatic activity against human A549 cells after 72 hrs by MTT assay; format: functional, cell-based; conditions: A549, 72 h; procedure, shortened: as §1

SMILES | CC50 [1] [µM] | Activity (Candida parapsilosis) | pIC50 (MRC5) | Activity (Pichia kudriavzevii) | pIC50 (K562 [2]) | Activity (Candida tropicalis) | Activity (Staphylococcus aureus [3]) | Activity (Enterococcus faecalis) | pIC50 (K562 [4]) | Activity (Candida albicans) | Activity (Staphylococcus aureus [5]) | Activity (Escherichia coli [6]) | pIC50 (HCT-116 [7]) | pIC50 [8] | Activity (Pseudomonas aeruginosa [9]) | pIC50 [11] | pIC50 (BJ) | Activity (Pseudomonas aeruginosa [13]) | pIC50 (CCRF-CEM) | Activity (Escherichia coli [14]) | other results
COc1ncnc2c1c(-c1ccccc1)cn2[C@@H]1O[C@H](CO)[C@@H](O)[C@H]1O | > 44 | inactive | < 4.00 | inactive | < 4.70 | inactive | inactive | inactive | < 4.70 | inactive | inactive | inactive | < 4.70 | < 4.70 | inactive | < 4.70 | < 4.00 | inactive | < 4.70 | inactive | pIC50 (HL-60): < 4.70; CC50 [10]: > 44 µM; pIC50 (HepG2): < 4.70; pEC50 (Hepatitis C virus [12]): < 4.36; pEC50 (Hepatitis C virus [15]): 4.68; pIC50 (HCT-116 [16]): < 4.70; Activity [17]: inactive; pIC50 (A549): < 4.70
Nc1nc(N)c2c(-c3ccccc3)cn([C@@H]3O[C@H](CO)[C@@H](O)[C@H]3O)c2n1 | > 44 | inactive | < 4.00 | inactive | < 4.70 | inactive | inactive | inactive | < 4.70 | inactive | inactive | inactive | < 4.70 | < 4.70 | inactive | < 4.70 | < 4.00 | inactive | < 4.70 | inactive | pIC50 (HL-60): < 4.82; CC50 [10]: > 44 µM; pIC50 (HepG2): < 4.70; pEC50 (Hepatitis C virus [12]): < 4.36; pEC50 (Hepatitis C virus [15]): < 4.36; pIC50 (HCT-116 [16]): < 4.70; Activity [17]: inactive; pIC50 (A549): < 4.70
CSc1ncnc2c1c(-c1ccccc1)cn2[C@@H]1O[C@H](CO)[C@@H](O)[C@H]1O | > 44 | inactive | < 4.00 | inactive | < 4.70 | inactive | inactive | inactive | < 4.70 | inactive | inactive | inactive | < 4.70 | < 4.70 | inactive | < 4.70 | < 4.00 | inactive | < 4.70 | inactive | pIC50 (HL-60): < 4.70; CC50 [10]: > 44 µM; pIC50 (HepG2): < 4.70; pEC50 (Hepatitis C virus [12]): < 4.36; pEC50 (Hepatitis C virus [15]): 4.63; pIC50 (HCT-116 [16]): < 4.70; Activity [17]: inactive; pIC50 (A549): < 4.70
Cc1ncnc2c1c(-c1ccco1)cn2[C@@H]1O[C@H](CO)[C@@H](O)[C@H]1O | 6.62 | inactive | 6.21 | inactive | 6.96 | inactive | inactive | inactive | 7.40 | inactive | inactive | inactive | 7.40 | 7.15 | inactive | 5.88 | 7.15 | inactive | 7.40 | inactive | pIC50 (HL-60): 6.68; CC50 [10]: 43.6 µM; pIC50 (HepG2): 6.52; pEC50 (Hepatitis C virus [12]): 6.82; pEC50 (Hepatitis C virus [15]): 7.15; pIC50 (HCT-116 [16]): 7.40; Activity [17]: inactive; pIC50 (A549): 6.96
Cc1nc(N)c2c(-c3cccs3)cn([C@@H]3O[C@H](CO)[C@@H](O)[C@H]3O)c2n1 | > 44 | inactive | < 4.00 | inactive | < 4.70 | inactive | inactive | inactive | < 4.70 | inactive | inactive | inactive | < 4.70 | < 4.70 | inactive | < 4.70 | < 4.00 | inactive | < 4.70 | inactive | pIC50 (HL-60): < 4.70; CC50 [10]: > 44 µM; pIC50 (HepG2): < 4.70; pEC50 (Hepatitis C virus [12]): < 4.36; pEC50 (Hepatitis C virus [15]): < 4.36; pIC50 (HCT-116 [16]): < 4.70; Activity [17]: inactive; pIC50 (A549): < 4.70
C#Cc1cn([C@@H]2O[C@H](CO)[C@@H](O)[C@H]2O)c2ncnc(C)c12 | > 44 | inactive | 5.84 | inactive | 6.96 | inactive | inactive | inactive | 5.16 | inactive | inactive | inactive | < 4.70 | 6.80 | inactive | 4.83 | 7.30 | inactive | 5.25 | inactive | pIC50 (HL-60): 5.95; CC50 [10]: > 44 µM; pIC50 (HepG2): 6.54; pEC50 (Hepatitis C virus [12]): 4.67; pEC50 (Hepatitis C virus [15]): 6.64; pIC50 (HCT-116 [16]): < 4.70; Activity [17]: inactive; pIC50 (A549): 4.72
Nc1ncnc2c1c(-c1ccco1)cn2[C@@H]1O[C@H](CO)[C@@H](O)[C@H]1O | > 44 | inactive | 4.44 | inactive | 7.30 | inactive | inactive | inactive | 7.40 | inactive | inactive | inactive | 7.52 | 6.68 | inactive | 7.30 | 4.74 | inactive | 7.40 | inactive | CC50 [10]: > 44 µM; pEC50 (Hepatitis C virus [12]): < 4.36; pEC50 (Hepatitis C virus [15]): < 4.36; pIC50 (HCT-116 [16]): 6.77; Activity [17]: inactive; pIC50 (A549): 7.52
Nc1nc2c(c(-c3cccs3)cn2[C@@H]2O[C@H](CO)[C@@H](O)[C@H]2O)c(=O)[nH]1 | > 44 | inactive | < 4.00 | inactive | 4.77 | inactive | inactive | inactive | < 4.70 | inactive | inactive | inactive | < 4.70 | < 4.70 | inactive | < 4.70 | < 4.00 | inactive | < 4.70 | inactive | pIC50 (HL-60): < 4.70; pIC50 (HepG2): < 4.70; pEC50 (Hepatitis C virus [15]): 4.73; pIC50 (HCT-116 [16]): 4.70; Activity [17]: inactive; pIC50 (A549): < 4.70
